Results reported in ChEMBL document CHEMBL4390658, “Rational design of allosteric modulators of the aromatase enzyme: An unprecedented therapeutic strategy to fight breast cancer” (Eur J Med Chem, 2019).

Tests used:
Aromatase [1] = target: T1, Aromatase (Homo sapiens, UniProt P11511); assay: Inhibition of recombinant human aromatase at 100 uM preincubated for 10 mins followed by substrate and beta-NADP+ addition and measured for 60 mins by fluorescence method; conditions: 1 h
T1 sequence (P11511 whole entry): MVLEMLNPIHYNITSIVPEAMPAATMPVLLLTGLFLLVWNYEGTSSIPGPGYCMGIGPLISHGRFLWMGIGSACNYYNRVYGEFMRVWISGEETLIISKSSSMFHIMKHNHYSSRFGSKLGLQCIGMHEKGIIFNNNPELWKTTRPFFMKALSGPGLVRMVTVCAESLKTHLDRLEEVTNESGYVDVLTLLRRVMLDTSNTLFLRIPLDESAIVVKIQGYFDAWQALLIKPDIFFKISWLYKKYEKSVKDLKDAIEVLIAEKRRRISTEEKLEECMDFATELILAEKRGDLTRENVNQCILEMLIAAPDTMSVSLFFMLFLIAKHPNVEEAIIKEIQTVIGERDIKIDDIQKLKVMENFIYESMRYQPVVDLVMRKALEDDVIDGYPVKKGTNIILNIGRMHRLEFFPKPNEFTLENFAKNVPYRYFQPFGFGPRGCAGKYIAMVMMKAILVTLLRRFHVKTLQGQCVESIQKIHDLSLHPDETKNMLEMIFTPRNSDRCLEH
Procedure, shortened: (§1)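 Single-concentration screen of recombinant human aromatase with an NADPH-generating system, at 100 and 200 µM inhibitor, DMSO ≤0.25% (v/v) final. Mix preincubated 10 min at 37°C, then fluorogenic substrate plus β-NADP+ added. Fluorescence read at 488/527 nm over 60 min. % inhibition taken from the RFU ratio of control to test, in triplicate.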

Aromatase [2] = target: T1, Aromatase; assay: Inhibition of recombinant human aromatase at 200 uM preincubated for 10 mins followed by substrate and beta-NADP+ addition and measured for 60 mins by fluorescence method; conditions: 1 h; procedure, shortened: as §1
Aromatase [3] = target: T1, Aromatase; assay: Inhibition of recombinant human aromatase preincubated for 10 mins followed by substrate and beta-NADP+ addition and measured for 60 mins by fluorescence method
MCF7 = assay: Growth inhibition of human MCF7 cells incubated for 72 hrs by cell counting based method; format: functional; conditions: MCF7, 72 h
Procedure, shortened: (§2)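 MCF-7 (ER+) and MDA-MB-231 (ER−) cells from ATCC, seeded at 50000 cells/well in triplicate. After 24 h, exposed for 72 h to graded concentrations, up to 200 µM. Cells trypsinized and counted electronically. Means of three independent experiments, each in triplicate, used for dose-response curves and GI50.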

MDA-MB-231 = assay: Growth inhibition of human MDA-MB-231 cells incubated for 72 hrs by cell counting based method; format: functional; conditions: MDA-MB-231, 72 h; procedure, shortened: as §2
Aromatase [4] = target: T1, Aromatase; assay: Mixed type inhibition of recombinant human aromatase assessed as substrate Vmax preincubated for 10 mins followed by different substrate concentration and beta-NADP+ addition and measured for 60 mins by fluorescence method based Cornish-Bowden direct linear analysis (reference value: 91.5 /ms); conditions: 1 h
Aromatase [5] = target: T1, Aromatase; assay: Mixed type inhibition of recombinant human aromatase assessed as Vmax preincubated for 10 min followed by different substrate concentration and beta-NADP+ addition measured for 60 mins by fluorescence method based Michaelis-menten analysis (reference value: 93.3 +/- 1.3 /ms); conditions: 1 h
Aromatase [6] = target: T1, Aromatase; assay: Inhibition of recombinant human aromatase at 1 uM preincubated for 10 mins followed by substrate and beta-NADP+ addition and measured for 60 mins by fluorescence method; conditions: 1 h, read-out: INH

Question: What does the source list for CCSC(C(O)C(O)C(O)C(O)CO)n1cnc2c(S)ncnc21 (configuration not stated)?
Answer: inhibition at 100 µM (Aromatase [1]): 2%; inhibition at 200 µM (Aromatase [2]): 12%

Question: What does the source list for CC(C)(C)NCC(O)COc1cccc2c1C[C@H](O)[C@H](O)C2 (some centres not stated) [NADOLOL]?
Answer: inhibition at 100 µM (Aromatase [1]): 0%; inhibition at 200 µM (Aromatase [2]): 0%

Question: What does the source list for COC(=O)c1ccc(NCC2=CC(=O)c3ccccc3C2=O)cc1?
Answer: IC50 (Aromatase [3]): 95.3 µM; inhibition at 100 µM (Aromatase [1]): 86%; inhibition at 200 µM (Aromatase [2]): 97%; GI50 (MCF7): 22.1 µM; GI50 (MDA-MB-231): 16.2 µM; Vmax (Aromatase [4]): 60.6 U/ms; Vmax (Aromatase [5]): 79.3 U/ms

Question: With CC[C@H](CO)N(Cc1ccccn1)C(=O)c1ccc(=O)[nH]c1 as the compound, how does the inhibition at 100 µM (Aromatase [1]) read?
Answer: 2%

Question: What about the inhibition at 200 µM (Aromatase [2]) of the same compound?
Answer: 6%

Question: Which results are given for O=C(C=Cc1ccc(O)c(O)c1)NCC(=O)NC(Cc1ccccc1)C(=O)O (configuration not stated)?
Answer: inhibition at 100 µM (Aromatase [1]): 10%; inhibition at 200 µM (Aromatase [2]): 13%

Question: COc1ccc([C@@H](O)CNC(=O)N[C@@H]2CCCCNC2=O)cc1 was tested. Which inhibition at 100 µM (Aromatase [1]) did it give?
Answer: 4%

Question: What about the inhibition at 200 µM (Aromatase [2]) of the same compound?
Answer: 19%

Question: How did the GI50 (MCF7) turn out when N#Cc1ccc(C(c2ccc(C#N)cc2)n2cncn2)cc1 [LETROZOLE] was run?
Answer: 4.1 µM

Question: And the GI50 (MDA-MB-231)?
Answer: > 10 µM

Question: And the inhibition at 1 µM (Aromatase [6])?
Answer: 91%

Question: What does the source list for O=C(NCc1cc[nH]c(=O)c1)c1ccc(COCC(F)(F)F)cc1?
Answer: inhibition at 100 µM (Aromatase [1]): 3%; inhibition at 200 µM (Aromatase [2]): 3%

Question: OCC(O)C(O)C(O)C(c1ccc(Cl)cc1)c1ccc(Cl)cc1 (configuration not stated) was tested. Which inhibition at 100 µM (Aromatase [1]) did it give?
Answer: 11%

Question: What about the inhibition at 200 µM (Aromatase [2]) of the same compound?
Answer: 10%

Question: Which results are given for NC(CCC(=O)O)C(=O)NC(Cc1c[nH]c2ccccc12)C(=O)O (configuration not stated)?
Answer: inhibition at 100 µM (Aromatase [1]): 4%; inhibition at 200 µM (Aromatase [2]): 3%

Question: Which IC50 (Aromatase [3]) does the source give for O=C1c2c(O)ccc(O)c2C(=O)c2c(NCCCO)ccc(NCCCO)c21 here?
Answer: 11 µM

Question: And the inhibition at 100 µM (Aromatase [1])?
Answer: 83%

Question: And the inhibition at 200 µM (Aromatase [2])?
Answer: 92%

Question: What about the GI50 (MCF7) of the same compound?
Answer: 17.9 µM

Question: And the GI50 (MDA-MB-231)?
Answer: 6.8 µM

Question: What about the Vmax (Aromatase [4]) of the same compound?
Answer: 16.2 U/ms

Question: And the Vmax (Aromatase [5])?
Answer: 21.5 U/ms

Question: O=C1c2c(O)cc(O)cc2O[C@H](c2ccc(O)c(O)c2)[C@H]1O [(+)-TAXIFOLIN] was tested. Which inhibition at 100 µM (Aromatase [1]) did it give?
Answer: 46%

Question: And the inhibition at 200 µM (Aromatase [2])?
Answer: 56%

Question: How did the IC50 (Aromatase [3]) turn out when CC[C@H](Nc1cc(C)nc(Nc2cccc(O)c2)n1)c1nccs1 was run?
Answer: 5.1 µM

Question: What about the inhibition at 100 µM (Aromatase [1]) of the same compound?
Answer: 79%

Question: What about the inhibition at 200 µM (Aromatase [2]) of the same compound?
Answer: 88%

Question: And the GI50 (MCF7)?
Answer: 21.3 µM

Question: What about the GI50 (MDA-MB-231) of the same compound?
Answer: 58 µM

Question: And the Vmax (Aromatase [4])?
Answer: 15.1 U/ms

Question: What about the Vmax (Aromatase [5]) of the same compound?
Answer: 19.3 U/ms

Question: For N[C@@H]1CCN(Cc2cc(O)c3cc(F)ccc3n2)C[C@H]1O, which IC50 (Aromatase [3]) is on record?
Answer: 20.9 µM

Question: What about the inhibition at 100 µM (Aromatase [1]) of the same compound?
Answer: 39%

Question: And the inhibition at 200 µM (Aromatase [2])?
Answer: 62%

Question: And the GI50 (MCF7)?
Answer: > 200 µM

Question: And the GI50 (MDA-MB-231)?
Answer: > 200 µM

Question: And the Vmax (Aromatase [4])?
Answer: 50.7 U/ms

Question: What about the Vmax (Aromatase [5]) of the same compound?
Answer: 64.6 U/ms

Question: With CC/C(=C(\c1ccc(O)cc1)c1ccc(OCCNC)cc1)c1ccccc1 [ENDOXIFEN] as the compound, how does the IC50 (Aromatase [3]) read?
Answer: 6.1 µM

Question: And the inhibition at 100 µM (Aromatase [1])?
Answer: 11%

Question: What about the inhibition at 200 µM (Aromatase [2]) of the same compound?
Answer: 58%

Question: For O=c1cc(CO)oc([C@H](Nc2ccccn2)c2ccccc2O)c1O, which inhibition at 100 µM (Aromatase [1]) is on record?
Answer: 0%

Question: And the inhibition at 200 µM (Aromatase [2])?
Answer: 3%

Question: Which results are given for Cc1ccc(C(c2ccc(C)c(C)c2)C(O)C(O)C(O)C(O)CO)cc1C (configuration not stated)?
Answer: inhibition at 100 µM (Aromatase [1]): 5%; inhibition at 200 µM (Aromatase [2]): 8%

Question: What does the source list for O=C(CCc1ccc(O)c(Cl)c1)NCc1csc(=O)[nH]1?
Answer: IC50 (Aromatase [3]): 21.7 µM; inhibition at 100 µM (Aromatase [1]): 53%; inhibition at 200 µM (Aromatase [2]): 69%; GI50 (MCF7): 66.4 µM; GI50 (MDA-MB-231): > 200 µM; Vmax (Aromatase [4]): 78.7 U/ms; Vmax (Aromatase [5]): 85.2 U/ms

Question: For C[C@@H](NC(=O)c1ccc(=O)[nH]c1)c1ccc2[nH]c(=O)[nH]c2c1, which inhibition at 100 µM (Aromatase [1]) is on record?
Answer: 27%

Question: And the inhibition at 200 µM (Aromatase [2])?
Answer: 41%

Question: How did the inhibition at 100 µM (Aromatase [1]) turn out when Nc1nc(O)cc(NC(=S)Nc2ccc(C(=O)O)cc2)n1 was run?
Answer: 8%

Question: What about the inhibition at 200 µM (Aromatase [2]) of the same compound?
Answer: 8%
